# Columns and labels:
# [1] = in vitro; conditions: human, HepG2 cells
# [2] = Selectivity index, ratio of IC50 for human HepG2 cells to IC50 for Entamoeba histolytica HM1:IMSS
# [3] = Cytotoxicity against human HepG2 cells assessed as cell viability at 50 to 100 uM after 48 hrs by MTT assay
# [4] = test system: HepG2; experiment: Cytotoxicity against human HepG2 cells after 48 hrs by MTT assay; conditions: HepG2, 48 h
# [5] = in vitro; conditions: human, HepG2 cells; remark: listed apart in the source
# [6] = test system: Entamoeba histolytica; experiment: Antiamoebic activity against Entamoeba histolytica HM1:IMSS after 72 hrs by microdilution method; assay type: functional, organism-based; conditions: HM-1:IMSS
# [7] = Cytotoxicity against human HepG2 cells assessed as cell viability at 100 uM after 48 hrs by MTT assay; assay type: cell-based; conditions: read-out: Activity
# Summary of the method: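 HepG2 grown in DMEM, 10% heat-inactivated FBS, antibiotics, 37 °C, 5% CO2; 1.2 × 10^4 cells/well pre-grown 48 h, then exposed to compounds (3.13–100 µM; DMSO stocks diluted in medium) for 48 h at 37 °C; MTT read-out at 570 nm, reference 655 nm; viability as % of untreated control; triplicate, repeated thrice.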
Structure (SMILES),IC50 [6],"viability at 48 h, 3.13 µM [1]",Ratio IC50 [2],"viability at 48 h, 100 µM [3]",IC50 [4],"viability at 48 h, 25 µM [5]","viability at 48 h, 100 µM [7]"
O=C(/C=C/c1ccc([N+](=O)[O-])cc1)c1ccccc1,6.02 µM,95%,10.74,40%,64.7 µM,72%,
Cc1ccc(C(=O)/C=C/c2ccc(Cl)cc2)cc1,5.22 µM,95%,14.21,40%,74.2 µM,72%,
Cc1ccc(C(=O)/C=C/c2ccc([N+](=O)[O-])cc2)cc1,5.08 µM,95%,16.85,40%,85.6 µM,72%,
COc1ccc(-c2nnnn2CC(=O)N2N=C(c3ccccc3)CC2c2ccccc2)cc1 (configuration not stated),5.32 µM,95%,16.03,40%,85.3 µM,72%,
COc1ccc(-c2nnnn2CC(=O)N2N=C(c3ccc(Cl)cc3)CC2c2ccc(Cl)cc2)cc1 (configuration not stated),4.65 µM,95%,17.26,40%,80.3 µM,72%,
COc1ccc(-c2nnnn2CC(=O)N2N=C(c3ccc(Cl)cc3)CC2c2ccc([N+](=O)[O-])cc2)cc1 (configuration not stated),4.89 µM,95%,17.68,40%,86.5 µM,72%,
O=C(/C=C/c1ccc([N+](=O)[O-])cc1)c1ccc(Cl)cc1,6.18 µM,95%,6.5,40%,40.2 µM,72%,
O=C(/C=C/c1ccccc1)c1ccc(Cl)cc1,6.96 µM,95%,13.6,40%,94.7 µM,72%,
COc1ccc(/C=C/C(=O)c2ccc(C)cc2)cc1,4.76 µM,95%,>21.01,40%,> 100 µM,72%,
COc1ccc(/C=C/C(=O)c2ccc(Cl)cc2)cc1,5.1 µM,95%,19.05,40%,97.2 µM,72%,
Cc1ccc(/C=C/C(=O)c2ccccc2)cc1,4.38 µM,,,,,,
Cc1ccc(/C=C/C(=O)c2ccc(Cl)cc2)cc1,5.32 µM,95%,17.4,40%,92.6 µM,72%,
Cc1ccc(C(=O)/C=C/c2ccccc2)cc1,4.83 µM,95%,>20.7,40%,> 100 µM,72%,
"O=C(/C=C/c1ccc(Cl)cc1)c1ccc(Cl)cc1 [4',4-DICHLOROCHALCONE]",5.86 µM,95%,14.13,40%,82.8 µM,72%,
"Cc1ccc(/C=C/C(=O)c2ccc(C)cc2)cc1 [4,4'-DIMETHYLCHALCONE]",4.19 µM,95%,,40%,> 100 µM,72%,
O=C(/C=C/c1ccc(Cl)cc1)c1ccccc1 [4-CHLORO CHALCONE],7.32 µM,95%,13.27,40%,97.2 µM,72%,
COc1ccc(/C=C/C(=O)c2ccccc2)cc1 [4-METHOXY CHALCONE],5.93 µM,95%,>16.86,40%,> 100 µM,72%,
O=C(/C=C/c1ccccc1)c1ccccc1 [CHALCONE],12.9 µM,95%,>7.78,40%,> 100 µM,72%,
Cc1ncc([N+](=O)[O-])n1CCO [METRONIDAZOLE],,95%,>55.55,,> 100 µM,,

# More lines, main results first:
IC50 [6],Structure (SMILES),"viability at 48 h, 3.13 µM [1]",Ratio IC50 [2],"viability at 48 h, 100 µM [3]",IC50 [4],"viability at 48 h, 25 µM [5]","viability at 48 h, 100 µM [7]"
3.02 µM,COc1ccc(-c2nnnn2CC(=O)N2N=C(c3ccccc3)CC2c2ccc(Cl)cc2)cc1 (configuration not stated),95%,26.62,40%,80.4 µM,72%,
1.28 µM,COc1ccc(-c2nnnn2CC(=O)N2N=C(c3ccccc3)CC2c2ccc(C)cc2)cc1 (configuration not stated),,>78.12,,> 100 µM,,≥ 68%
1.16 µM,COc1ccc(-c2nnnn2CC(=O)N2N=C(c3ccccc3)CC2c2ccc(OC)cc2)cc1 (configuration not stated),,>86.2,,> 100 µM,,≥ 68%
3.68 µM,COc1ccc(-c2nnnn2CC(=O)N2N=C(c3ccccc3)CC2c2ccc([N+](=O)[O-])cc2)cc1 (configuration not stated),95%,21.68,40%,79.8 µM,72%,
3.15 µM,COc1ccc(-c2nnnn2CC(=O)N2N=C(c3ccc(Cl)cc3)CC2c2ccccc2)cc1 (configuration not stated),95%,28.76,40%,90.6 µM,72%,
2.96 µM,COc1ccc(-c2nnnn2CC(=O)N2N=C(c3ccc(Cl)cc3)CC2c2ccc(C)cc2)cc1 (configuration not stated),95%,31.28,40%,92.6 µM,72%,
2.63 µM,COc1ccc(-c2nnnn2CC(=O)N2N=C(c3ccc(Cl)cc3)CC2c2ccc(OC)cc2)cc1 (configuration not stated),95%,>38.02,40%,> 100 µM,72%,
1.2 µM,COc1ccc(-c2nnnn2CC(=O)N2N=C(c3ccc(C)cc3)CC2c2ccccc2)cc1 (configuration not stated),,>83.33,,> 100 µM,,≥ 68%
2.84 µM,COc1ccc(-c2nnnn2CC(=O)N2N=C(c3ccc(C)cc3)CC2c2ccc(Cl)cc2)cc1 (configuration not stated),95%,34.5,40%,98 µM,72%,
0.86 µM,COc1ccc(-c2nnnn2CC(=O)N2N=C(c3ccc(C)cc3)CC2c2ccc(C)cc2)cc1 (configuration not stated),,>116.27,,> 100 µM,,≥ 68%
1.08 µM,COc1ccc(-c2nnnn2CC(=O)N2N=C(c3ccc(C)cc3)CC2c2ccc(OC)cc2)cc1 (configuration not stated),,>92.59,,> 100 µM,,≥ 68%
2.63 µM,COc1ccc(-c2nnnn2CC(=O)N2N=C(c3ccc(C)cc3)CC2c2ccc([N+](=O)[O-])cc2)cc1 (configuration not stated),95%,>38.02,40%,> 100 µM,72%,
